Source: PubChem BioAssay
A selection: hits, their analogues and other compounds. The true share with any hit is near 2.1%.
NS3 helicase inh: inhibitors of Hepatitis C virus NS3 helicase. NS3 helicase DNA unwinding, Cy5 molecular beacon fluorescence. 0.56% of 290,000 active. inhibition, % at 10.9 µM. AID 1800;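 active = inhibition above the mean of all tested compounds plus 3 SD, set per campaign, cut at about 35% in these data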
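assay system = NS3 helicase fragment of HCV | buffer or medium = MOPS pH 6.5, MgCl2, DTT, Tween20, BSA | timing = 60 min unwinding reaction at 25 °C after ATP addition | signal = Cy5 beacon fluorescence read at start and 1 h | read-out basis = % inhibition of unwinding | control set = low DMSO, high thioflavine S at 110 µM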
IMP-1 inh-1: inhibitors of Pseudomonas aeruginosa IMP-1 metallo-beta-lactamase; inhibition, % at 5.6 µM; 0.45% of 290,000 active; purified IMP-1, nitrocefin hydrolysis, epi-absorbance fluorescence;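 active = inhibition above the mean plus 3 SD of all compounds in the same screening run, cut at about 4.5% in these data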
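Test system: recombinant IMP-1 enzyme, purified / Medium: HEPES buffer pH 7.1 with ZnSO4 and Brij 35 / Doses: single dose, 5.6 µM / Times: 25 °C, 15 min preincubation, 25 min reaction / Detection: Epi-absorbance via hydrolysed-nitrocefin quenching of white-plate fluorescence, 480/530 nm, EDTA stop / Evaluation: percent inhibition from optical density relative to buffer-blank wells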
VIM-2 inh: blocks Pseudomonas aeruginosa VIM-2 metallo-beta-lactamase; 0.89% of 290,000 active; purified VIM-2, nitrocefin hydrolysis, epi-absorbance fluorescence; inhibition, % at 5.6 µM; AID 1527;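 active = inhibition above the mean of all tested compounds plus 3 SD, cutoff set per screening run, cut at about 7.5% in these data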;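 note: red hydrolysis product quenches plate fluorescence so inhibitors raise well fluorescence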
UBC9 SUMO inh: inhibitors of human SUMOylation (UBC9); 0.36% of 290,000 active; HTRF SUMOylation assay, SAE1/SAE2 + UBC9, in vitro; inhibition, % at 35 µM; P63279; in the data active = inhibition above about 50%, passing the limit was not always enough
Target sequence (P63279 whole entry, looked up): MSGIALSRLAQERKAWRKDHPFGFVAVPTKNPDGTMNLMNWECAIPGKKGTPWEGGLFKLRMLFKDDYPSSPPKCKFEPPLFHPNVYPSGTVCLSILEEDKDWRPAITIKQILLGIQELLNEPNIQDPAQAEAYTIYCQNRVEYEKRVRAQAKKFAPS
DNA FID counter-1: displaces DNA intercalator in HCV helicase counter-screen | DNA fluorescent intercalator displacement, fluorescence | inhibition, % at 7.9 µM | 0.17% of 290,000 active | AID 1845;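 note: higher means more ethidium bromide displaced from hairpin DNA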
IMP-1 inh-2: blocks IMP-1 metallo-beta-lactamase in VIM-2 selectivity screen. shares compounds with VIM-2 inh. purified IMP-1, nitrocefin hydrolysis, epi-absorbance fluorescence. inhibition, % at 5.6 µM. 1,300 tested, under 10 active. AID 1856; call rule not given here
VIM-2 FRET ctr: counter-screen for VIM-2 inhibitors: epi-absorbance artifacts via FRET; shares compounds with VIM-2 inh; purified VIM-2, CCF2 FRET substrate hydrolysis; inhibition, % at 5.6 µM; 23% of 1,300 active; AID 1857;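 active = inhibition above the mean of all tested compounds plus 3 SD, cut at about 19% in these data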
TEM-1 counter-1: selectivity counter-screen for VIM-2 inhibitors: E. coli TEM-1 inhibitors | AID 1866 | 3% of 1,300 active | inhibition, % at 5.6 µM | Purified TEM-1, nitrocefin hydrolysis, epi-absorbance fluorescence | shares compounds with VIM-2 inh;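 active = inhibition above that campaign's mean inhibition plus 3 SD, cut at about 0.46% in these data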
Target sequence (P62593 whole entry, looked up): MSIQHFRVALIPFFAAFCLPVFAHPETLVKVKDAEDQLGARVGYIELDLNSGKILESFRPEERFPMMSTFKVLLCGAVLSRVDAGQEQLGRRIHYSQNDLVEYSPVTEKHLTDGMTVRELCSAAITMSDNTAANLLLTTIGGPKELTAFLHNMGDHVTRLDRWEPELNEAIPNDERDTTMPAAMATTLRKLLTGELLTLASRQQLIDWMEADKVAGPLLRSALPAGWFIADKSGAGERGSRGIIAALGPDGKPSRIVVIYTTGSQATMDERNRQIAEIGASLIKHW
VIM-2 inh conf: confirmation of P. aeruginosa VIM-2 metallo-beta-lactamase inhibitors. shares compounds with VIM-2 inh. purified VIM-2, nitrocefin hydrolysis, epi-absorbance. inhibition, % at 5.6 µM. 96% of 1,300 active. AID 2187;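 active = inhibition of the VIM-2 beta-lactamase enzyme above about 11% from the earlier first-round screen, limit read from the data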
VIM-2 inh confirm: VIM-2 inhibition, confirmation assay | purified VIM-2 enzyme, nitrocefin absorbance | inhibition, % at 5.6 µM | 73% of 200 active | shares compounds with IMP-1 inh-1; in the data active = inhibition above about 8%
TEM-1 counter-2: blocks E. coli TEM-1 beta-lactamase, VIM-2 IMP-1 counter-screen; 50% of 200 active; shares compounds with IMP-1 inh-1; nitrocefin absorbance inhibition; inhibition, % at 5.6 µM; in the data active = inhibition above about 0.66%
IMP-1 confirm: confirmation of P. aeruginosa IMP-1 metallo-beta-lactamase inhibitors; shares compounds with IMP-1 inh-1; purified IMP-1 enzyme, absorbance substrate hydrolysis; inhibition, % at 5.6 µM; 60% of 200 active; AID 2189; in the data active = inhibition above about 4.9%
NS3 helicase cf: HCV NS3 helicase inhibition, confirmation assay. shares compounds with NS3 helicase inh. NS3 helicase DNA unwinding, Cy5 molecular beacon fluorescence. inhibition, % at 10.9 µM. 31% of 1,600 active. AID 1943;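 active = inhibition above the mean of all tested compounds plus 3 SD, cutoff set per campaign, cut at about 36% in these data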
DNA FID counter-2: counter-screen for HCV NS3 helicase inhibitors: DNA intercalator displacement; shares compounds with NS3 helicase inh; DNA fluorescent intercalator displacement, fluorescence; inhibition, % at 7.9 µM; 4% of 1,600 active;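 note: higher means more displacement of ethidium bromide from the DNA hairpin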
Of the large screens only hits and unclear results are named; the others gave an inactive call (follow-up assays come after a bar, where shown). Cut-off read from the data, not from the text of the source, unless noted: active = inhibition above about 37%; inactive = the rest.

CCCCCN1CC(=O)N2C(C)c3[nH]c4ccccc4c3C[C@H]2C1=O (stereo not given in full)	none
COc1cccc(-c2coc3c(C)c4oc(=O)c(CC(=O)O)c(C)c4cc23)c1	NS3 helicase inh 44, VIM-2 inh 16 | IMP-1 inh-2 inactive | VIM-2 FRET ctr inactive | TEM-1 counter-1 inactive | VIM-2 inh conf 30 | NS3 helicase cf 59 | DNA FID counter-2 inactive
COc1ccc2c(Cl)c(C(=O)NCCCn3ccnc3)sc2c1Cl	IMP-1 inh-1 35, VIM-2 inh 26 | VIM-2 inh confirm 45 | TEM-1 counter-2 inactive | IMP-1 confirm 57
CN(C)c1ccc(/C=C(\C#N)C(=O)c2ccccc2)cc1	IMP-1 inh-1 6.2 | VIM-2 inh confirm 12.6 | TEM-1 counter-2 12.8 | IMP-1 confirm 10.9
COc1ccccc1-c1csc(-n2ncc(C#N)c2N)n1	IMP-1 inh-1 22.1, VIM-2 inh 17.3 | VIM-2 inh confirm 10.1 | TEM-1 counter-2 inactive | IMP-1 confirm 12.0
COc1ccc([N+](=O)[O-])cc1N(CC(=O)Nc1ccccc1C(=O)NC(C)C)S(C)(=O)=O	none
O=C(O)c1cc(-c2ccco2)nc2ccccc12	none
Cc1n[nH]c(C)c1N1C(=O)c2cccc3c(N4CCCCCC4)ccc(c23)C1=O	IMP-1 inh-1 16.2, VIM-2 inh 20.2 | VIM-2 inh confirm 27.4 | TEM-1 counter-2 20.8 | IMP-1 confirm 9.3
CC(=O)Nc1sc2c(c1-c1nc3ccccc3s1)CCN(C(C)C)C2	IMP-1 inh-1 4.5, VIM-2 inh 17.8, DNA FID counter-1 60.4 | VIM-2 inh confirm 15.1 | TEM-1 counter-2 inactive | IMP-1 confirm inactive
O=C1c2cccc(OCC(=O)N3CCCc4ccccc43)c2CCN1Cc1cccnc1	none
CCOCCc1c(O)nc(SCCOc2ccc(C)c(C)c2)[nH]c1=O	none
COc1ccc(Cl)cc1Nc1nnc(-c2ccncc2)s1	IMP-1 inh-1 18.8, VIM-2 inh 8.7 | VIM-2 inh confirm inactive | TEM-1 counter-2 inactive | IMP-1 confirm 12.2
Cc1c(OCC(=O)NCCN2CCOCC2)ccc2c(-c3ccccc3)cc(=O)oc12	none
CC(=O)Nc1ccc(-c2nnc(SCC(=O)n3c4c(c5ccccc53)CCCC4)n2C)cc1	none
COC(=O)[C@@H](NC(=O)NCCC1=CCCCC1)C(C)C	none
Cc1ccc(N=Cc2sc(O)c3ccccc23)cc1	IMP-1 inh-1 24, VIM-2 inh 8.4 | VIM-2 inh confirm 14 | TEM-1 counter-2 inactive | IMP-1 confirm inactive
O=C(Nc1ccc(C(F)(F)F)cc1)c1ccc(NC(=O)C2CCCO2)cc1 (stereo not given)	IMP-1 inh-1 15.6, VIM-2 inh 9.1 | VIM-2 inh confirm 9.9 | TEM-1 counter-2 inactive | IMP-1 confirm 9.8
